Experimental data taken from publication PMC7498158 (Journal of Medicinal Chemistry, 2020).

How the values were obtained:
Type in all cases: biochemical
mDAGLβ = target: T1, mDAGLβ (Mus musculus, UniProt Q91WC9); assay: gel-based ABPP, mouse brain membrane proteome; details: 10 μM
T1 sequence (Q91WC9 1-669): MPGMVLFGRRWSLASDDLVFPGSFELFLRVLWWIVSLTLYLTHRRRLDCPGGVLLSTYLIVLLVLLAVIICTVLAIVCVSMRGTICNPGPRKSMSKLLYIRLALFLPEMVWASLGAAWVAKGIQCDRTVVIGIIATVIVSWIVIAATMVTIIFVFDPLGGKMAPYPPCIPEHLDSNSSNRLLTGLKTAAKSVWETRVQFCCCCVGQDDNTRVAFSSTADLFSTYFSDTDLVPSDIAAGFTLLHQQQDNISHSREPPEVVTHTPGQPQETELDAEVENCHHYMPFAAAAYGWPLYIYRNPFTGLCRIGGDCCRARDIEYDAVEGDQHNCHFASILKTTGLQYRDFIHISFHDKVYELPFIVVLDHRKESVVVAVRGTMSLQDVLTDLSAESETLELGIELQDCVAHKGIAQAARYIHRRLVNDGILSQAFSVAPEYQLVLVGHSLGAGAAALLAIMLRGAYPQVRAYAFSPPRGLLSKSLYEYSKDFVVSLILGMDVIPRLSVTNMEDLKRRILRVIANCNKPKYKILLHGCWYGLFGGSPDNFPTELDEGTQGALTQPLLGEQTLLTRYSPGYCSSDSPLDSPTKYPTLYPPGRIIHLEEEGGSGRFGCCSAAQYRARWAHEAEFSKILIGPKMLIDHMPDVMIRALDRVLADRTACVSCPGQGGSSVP
In short: (§1)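 Mouse brain was dounce-homogenized in 20 mM HEPES pH 7.2 with DTT, MgCl2 and benzonase. The membrane pellet from ultracentrifugation (100,000g, 45 min, 4 °C) was used at 2 μg/μL. It was preincubated with test compound in DMSO (30 min, rt), then labeled with MB064 (250 nM) or FP-TAMRA (500 nM) for 15 min at rt. Samples ran on 10% SDS-PAGE; fluorescence was normalized to Coomassie staining.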

PLAAT2 = target: T2, PLAAT2 (Homo sapiens, UniProt Q9NWW9)
T2 sequence (Q9NWW9 1-162): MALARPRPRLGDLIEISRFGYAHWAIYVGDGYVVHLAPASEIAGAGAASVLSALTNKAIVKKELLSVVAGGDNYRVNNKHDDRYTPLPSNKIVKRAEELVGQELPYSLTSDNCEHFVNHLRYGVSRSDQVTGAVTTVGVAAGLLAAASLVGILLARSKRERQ
In short: (§2)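 Human PLAAT cDNA (C-terminal FLAG, pcDNA3.1) was PEI-transfected into HEK293T; cytosol came from a 100,000g spin. Cytosol was preincubated with test compound (30 min, rt), then MB064 (20 min, rt). Conditions: PLAAT2 0.25 μg/μL, 250 nM; PLAAT3 0.5 μg/μL, 250 nM; PLAAT4/5 1 μg/μL, 500 nM. In-gel fluorescence was normalized to Coomassie, in triplicate. Single-concentration screen or IC50 from dose–response curves.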

mABHD6 = target: T3, mABHD6 (Mus musculus, UniProt Q8R2Y0); assay: gel-based ABPP, mouse brain membrane proteome; details: 10 μM
T3 sequence (Q8R2Y0 1-336): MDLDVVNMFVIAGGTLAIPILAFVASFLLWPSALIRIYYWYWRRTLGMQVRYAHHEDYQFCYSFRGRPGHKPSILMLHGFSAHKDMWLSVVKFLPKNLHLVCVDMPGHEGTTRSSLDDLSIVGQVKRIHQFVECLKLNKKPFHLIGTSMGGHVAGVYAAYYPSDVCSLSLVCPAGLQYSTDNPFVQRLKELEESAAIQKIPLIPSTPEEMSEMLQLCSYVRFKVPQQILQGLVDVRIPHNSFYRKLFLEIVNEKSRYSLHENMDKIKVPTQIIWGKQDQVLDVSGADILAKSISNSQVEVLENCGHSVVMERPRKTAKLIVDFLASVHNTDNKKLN
In short: as §1

PLAAT5 = target: T4, PLAAT5 (Homo sapiens, UniProt Q96KN8)
T4 sequence (Q96KN8 1-279): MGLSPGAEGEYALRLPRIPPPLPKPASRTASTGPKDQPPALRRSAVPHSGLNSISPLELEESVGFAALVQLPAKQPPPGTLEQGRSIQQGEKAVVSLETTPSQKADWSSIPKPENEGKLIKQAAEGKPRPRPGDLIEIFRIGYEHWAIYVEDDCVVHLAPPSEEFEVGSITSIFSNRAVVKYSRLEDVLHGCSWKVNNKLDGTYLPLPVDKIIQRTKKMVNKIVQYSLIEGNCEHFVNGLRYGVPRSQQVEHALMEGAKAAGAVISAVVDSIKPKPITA
In short: as §2

mDAGLα = target: T5, mDAGLα (Mus musculus, UniProt Q6WQJ1); assay: gel-based ABPP, mouse brain membrane proteome; details: 10 μM
T5 sequence (Q6WQJ1 1-1044): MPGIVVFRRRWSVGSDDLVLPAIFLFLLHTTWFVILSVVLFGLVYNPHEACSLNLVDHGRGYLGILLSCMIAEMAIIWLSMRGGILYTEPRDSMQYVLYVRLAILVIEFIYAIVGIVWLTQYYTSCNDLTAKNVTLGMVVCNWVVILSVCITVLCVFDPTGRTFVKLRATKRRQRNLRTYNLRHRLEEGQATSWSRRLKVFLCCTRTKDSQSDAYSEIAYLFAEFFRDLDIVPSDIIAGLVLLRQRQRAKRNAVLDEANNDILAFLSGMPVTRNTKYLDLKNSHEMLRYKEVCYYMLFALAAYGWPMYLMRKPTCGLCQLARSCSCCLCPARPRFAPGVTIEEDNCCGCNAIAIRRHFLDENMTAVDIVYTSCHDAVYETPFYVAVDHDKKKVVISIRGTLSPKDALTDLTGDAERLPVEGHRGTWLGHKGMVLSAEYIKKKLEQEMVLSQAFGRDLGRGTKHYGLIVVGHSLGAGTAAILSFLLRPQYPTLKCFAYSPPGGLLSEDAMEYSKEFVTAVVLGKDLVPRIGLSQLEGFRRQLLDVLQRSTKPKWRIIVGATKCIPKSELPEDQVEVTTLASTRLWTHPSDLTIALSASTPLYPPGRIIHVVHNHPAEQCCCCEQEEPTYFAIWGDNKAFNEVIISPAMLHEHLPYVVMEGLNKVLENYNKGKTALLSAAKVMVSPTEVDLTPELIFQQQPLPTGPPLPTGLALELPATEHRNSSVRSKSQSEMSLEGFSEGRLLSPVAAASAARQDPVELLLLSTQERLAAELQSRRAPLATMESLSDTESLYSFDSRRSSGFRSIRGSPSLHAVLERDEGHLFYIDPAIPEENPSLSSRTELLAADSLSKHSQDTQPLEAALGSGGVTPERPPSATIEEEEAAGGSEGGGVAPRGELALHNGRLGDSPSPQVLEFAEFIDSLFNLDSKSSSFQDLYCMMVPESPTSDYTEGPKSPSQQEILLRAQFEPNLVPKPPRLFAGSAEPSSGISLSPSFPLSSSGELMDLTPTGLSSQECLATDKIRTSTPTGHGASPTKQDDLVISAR
In short: as §1

What does the source list for `O=C(CCCc1ccccc1)C(=O)NCCc1ccc(Oc2ccccc2)cc1` [Compound 51, 2-Oxo-N-(4-phenoxyphenethyl)-5-phenylpentanamide]?
inhibition of DAGLβ (in words) (mDAGLβ): not inhibited; higher potency for PLAAT2 than initial hit (PLAAT2): 10 fold; increase in activity/potency for PLAAT2 compared to 25 (PLAAT2): 10 fold; inhibition of ABHD6 (in words) (mABHD6): not inhibited; higher potency for PLAAT5 than initial hit (PLAAT5): 10 fold; inhibition of DAGLα (in words) (mDAGLα): not inhibited
